Data on 21 molecules can be found in ChEMBL document CHEMBL2407080, “Synthesis and antifungal activities of cyclic octa-lipopeptide burkholdine analogues” (2013).

Values after ≈ are worked out from the molar mass of the structure shown.

Type in all cases: functional
Experiment [1] in a line: Antifungal activity against Candida viswanathii NBRC10321 after 24 hrs by two-fold serial dilution method. Summed up: (§1)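 Broth twofold serial dilution MIC. Organisms were pre-grown 2 days in YPD broth, and the assay was run in YPD. Compound started at […] in medium with 0.1% DMSO, then serially diluted twofold. Each well was inoculated with about 5.0 × 10³ cells and incubated 24 h at 30 °C. MIC is the lowest concentration with no visible growth.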

The next experiment deals with Aspergillus oryzae. As to the kind of experiment: Antifungal activity against Aspergillus oryzae 1-Murasaki-1 after 24 hrs by two-fold serial dilution method. Particulars: 1-Murasaki-1, 24 h. Summed up: as §1
A further experiment deals with Saccharomyces cerevisiae. The experiment is described as follows: Antifungal activity against Saccharomyces cerevisiae X2180-1A after 24 hrs by two-fold serial dilution method. Summed up:
as §1

Usually MIC stands for the lowest concentration found to suppress growth. A higher MIC goes with weaker potency. For the molecule `CCCCCCCCCCCCNC(=O)[C@@H]1CC(=O)N[C@@H](CO)C(=O)N[C@@H](Cc2ccc(O)cc2)C(=O)N[C@H](CC(N)=O)C(=O)NCC(=O)N[C@@H](CC(N)=O)C(=O)N[C@@H](CO)C(=O)N[C@@H](CC(N)=O)C(=O)N1`, the MIC is 800 µg/mL (≈ 785 µM) in experiment [1], 400 µg/mL (≈ 392 µM) against Aspergillus oryzae and more than 800 µg/mL in the experiment on Saccharomyces cerevisiae.
For the molecule `CCCCCCCCCCCCNC(=O)[C@H]1CC(=O)N[C@H](CO)C(=O)N[C@H](Cc2ccc(O)cc2)C(=O)N[C@@H](CC(N)=O)C(=O)NCC(=O)N[C@@H](CC(N)=O)C(=O)N[C@@H](CO)C(=O)N[C@@H](CC(N)=O)C(=O)N1`, the MIC in experiment [1] was more than 800 µg/mL; in the experiment on Aspergillus oryzae, 800 µg/mL (≈ 785 µM); with Saccharomyces cerevisiae, 800 µg/mL (≈ 785 µM).
Consider `CCCCCCCCCCCCNC(=O)[C@H]1CC(=O)N[C@@H](CO)C(=O)N[C@H](Cc2ccc(O)cc2)C(=O)N[C@H](CC(N)=O)C(=O)NCC(=O)N[C@@H](CC(N)=O)C(=O)N[C@@H](CO)C(=O)N[C@@H](CC(N)=O)C(=O)N1`, for which the MIC in experiment [1] is more than 800 µg/mL; against Aspergillus oryzae it was 100 µg/mL (≈ 98.1 µM); in the experiment with Saccharomyces cerevisiae it was 50 µg/mL (≈ 49.1 µM).
For `CCCCCCCCCCCCNC(=O)[C@H]1CC(=O)N[C@@H](CO)C(=O)N[C@H](Cc2ccc(O)cc2)C(=O)N[C@@H](CC(N)=O)C(=O)NCC(=O)N[C@@H](CC(N)=O)C(=O)N[C@@H](CO)C(=O)N[C@@H](CC(N)=O)C(=O)N1`, in that order: more than 800 µg/mL, more than 800 µg/mL and 800 µg/mL (≈ 785 µM).
For `CCCCCCCCCCCCNC(=O)[C@H]1CC(=O)N[C@H](CO)C(=O)N[C@@H](Cc2ccc(O)cc2)C(=O)N[C@@H](CC(N)=O)C(=O)NCC(=O)N[C@@H](CC(N)=O)C(=O)N[C@@H](CO)C(=O)N[C@@H](CC(N)=O)C(=O)N1`, in that order: more than 800 µg/mL, more than 800 µg/mL and 400 µg/mL (≈ 392 µM).
For `CCCCCCCCCCCCNC(=O)[C@H]1CC(=O)N[C@@H](CO)C(=O)N[C@@H](Cc2ccc(O)cc2)C(=O)N[C@@H](CC(N)=O)C(=O)NCC(=O)N[C@@H](CC(N)=O)C(=O)N[C@@H](CO)C(=O)N[C@@H](CC(N)=O)C(=O)N1`, in that order: more than 800 µg/mL, more than 800 µg/mL and 200 µg/mL (≈ 196 µM).
For `NC(=O)C[C@@H]1NC(=O)CNC(=O)[C@@H](CC(N)=O)NC(=O)[C@@H](Cc2ccc(O)cc2)NC(=O)[C@@H](CO)NC(=O)CCNC(=O)[C@H](CC(N)=O)NC(=O)[C@H](CO)NC1=O`, the minimal inhibitory concentration (MIC) in experiment [1] was more than 800 µg/mL; in the experiment with Aspergillus oryzae it was 800 µg/mL (≈ 990 µM); in the experiment on Saccharomyces cerevisiae, 800 µg/mL (≈ 990 µM).
Regarding `CCCCCCCCCCCCNC(=O)[C@@H]1CC(=O)N[C@H](CO)C(=O)N[C@H](Cc2ccc(O)cc2)C(=O)N[C@H](CC(N)=O)C(=O)NCC(=O)N[C@@H](CC(N)=O)C(=O)N[C@@H](CO)C(=O)N[C@@H](CC(N)=O)C(=O)N1`, the MIC turned out to be 800 µg/mL (≈ 785 µM) in experiment [1], 50 µg/mL (≈ 49.1 µM) in the experiment on Aspergillus oryzae and 25 µg/mL (≈ 24.5 µM) against Saccharomyces cerevisiae.
Take `CCCCCCCCCCCCNC(=O)[C@@H]1CC(=O)N[C@H](CO)C(=O)N[C@@H](Cc2ccc(O)cc2)C(=O)N[C@H](CC(N)=O)C(=O)NCC(=O)N[C@@H](CC(N)=O)C(=O)N[C@@H](CO)C(=O)N[C@@H](CC(N)=O)C(=O)N1`: the results for the MIC (in experiment [1]; in the experiment with Aspergillus oryzae; against Saccharomyces cerevisiae) were 400 µg/mL (≈ 392 µM), 100 µg/mL (≈ 98.1 µM) and 50 µg/mL (≈ 49.1 µM), respectively.
For `CCCCCCCCCCCCNC(=O)[C@@H]1CC(=O)N[C@@H](CO)C(=O)N[C@H](Cc2ccc(O)cc2)C(=O)N[C@H](CC(N)=O)C(=O)NCC(=O)N[C@@H](CC(N)=O)C(=O)N[C@@H](CO)C(=O)N[C@@H](CC(N)=O)C(=O)N1`, in that order: more than 800 µg/mL, 400 µg/mL (≈ 392 µM) and 800 µg/mL (≈ 785 µM).
For `CCCCCCCCCCCCNC(=O)[C@@H]1CC(=O)N[C@H](CO)C(=O)N[C@H](Cc2ccc(O)cc2)C(=O)N[C@@H](CC(N)=O)C(=O)NCC(=O)N[C@@H](CC(N)=O)C(=O)N[C@@H](CO)C(=O)N[C@@H](CC(N)=O)C(=O)N1`, in that order: more than 800 µg/mL, 800 µg/mL (≈ 785 µM) and more than 800 µg/mL.
In the case of `C[C@@H]1[C@H](O)[C@@H](C)/C=C/C=C/C=C/C=C/C=C/C=C/C=C/[C@H](O[C@@H]2O[C@H](C)[C@@H](O)[C@H](N)[C@@H]2O)C[C@@H]2O[C@](O)(C[C@@H](O)C[C@@H](O)[C@H](O)CC[C@@H](O)C[C@@H](O)CC(=O)O[C@H]1C)C[C@H](O)[C@H]2C(=O)O` [AMPHOTERICIN B], the MIC with Saccharomyces cerevisiae was determined as 0.8 µg/mL (≈ 0.866 µM).
On to `CCCCCCCCCCCCNC(=O)[C@@H]1CC(=O)N[C@H](CO)C(=O)N[C@@H](Cc2ccc(O)cc2)C(=O)N[C@@H](CC(N)=O)C(=O)NCC(=O)N[C@@H](CC(N)=O)C(=O)N[C@@H](CO)C(=O)N[C@@H](CC(N)=O)C(=O)N1`, for which the MIC in experiment [1] is more than 800 µg/mL; against Aspergillus oryzae it was more than 800 µg/mL; against Saccharomyces cerevisiae, 400 µg/mL (≈ 392 µM).
As to `CCCCCCCCCCCCNC(=O)[C@@H]1CC(=O)N[C@@H](CO)C(=O)N[C@H](Cc2ccc(O)cc2)C(=O)N[C@@H](CC(N)=O)C(=O)NCC(=O)N[C@@H](CC(N)=O)C(=O)N[C@@H](CO)C(=O)N[C@@H](CC(N)=O)C(=O)N1`, the MIC was 800 µg/mL (≈ 785 µM) in experiment [1], 400 µg/mL (≈ 392 µM) against Aspergillus oryzae and more than 800 µg/mL in the experiment with Saccharomyces cerevisiae.
As to `CCCCCCCCCCCCNC(=O)[C@H]1CC(=O)N[C@@H](CO)C(=O)N[C@@H](Cc2ccc(O)cc2)C(=O)N[C@H](CC(N)=O)C(=O)NCC(=O)N[C@@H](CC(N)=O)C(=O)N[C@@H](CO)C(=O)N[C@@H](CC(N)=O)C(=O)N1`, the MIC in experiment [1] is more than 800 µg/mL; against Aspergillus oryzae, 800 µg/mL (≈ 785 µM); in the experiment with Saccharomyces cerevisiae, 800 µg/mL (≈ 785 µM).
Consider `CCCCCCCCCCCCNC(=O)[C@H]1CC(=O)N[C@H](CO)C(=O)N[C@H](Cc2ccc(O)cc2)C(=O)N[C@H](CC(N)=O)C(=O)NCC(=O)N[C@@H](CC(N)=O)C(=O)N[C@@H](CO)C(=O)N[C@@H](CC(N)=O)C(=O)N1`, for which the values for the MIC (in experiment [1]; in the experiment on Aspergillus oryzae; against Saccharomyces cerevisiae) were more than 800 µg/mL, 800 µg/mL (≈ 785 µM) and 400 µg/mL (≈ 392 µM), respectively.
For `NC(=O)C[C@@H]1NC(=O)CNC(=O)[C@@H](CC(N)=O)NC(=O)[C@H](Cc2ccc(O)cc2)NC(=O)[C@@H](CO)NC(=O)CCNC(=O)[C@H](CC(N)=O)NC(=O)[C@H](CO)NC1=O`, in that order: more than 800 µg/mL, more than 800 µg/mL and 800 µg/mL (≈ 990 µM).
Regarding `CCCCCCCCCCC[C@H](O)[C@H](O)[C@H](O)C[C@H]1CC(=O)N[C@@H](CO)C(=O)N[C@H]([C@H](O)c2ccc(O)cc2)C(=O)N[C@H](CC(N)=O)C(=O)NCC(=O)N[C@@H](CC(N)=O)C(=O)N[C@@H](CO)C(=O)N[C@@H]([C@H](O)C(N)=O)C(=O)N1`, in the experiment with Saccharomyces cerevisiae, the lowest concentration to inhibit growth (MIC) was 1.6 µg/mL (≈ 1.46 µM).
For the molecule `CCCCCCCCCCCCNC(=O)[C@H]1CC(=O)N[C@H](CO)C(=O)N[C@@H](Cc2ccc(O)cc2)C(=O)N[C@H](CC(N)=O)C(=O)NCC(=O)N[C@@H](CC(N)=O)C(=O)N[C@@H](CO)C(=O)N[C@@H](CC(N)=O)C(=O)N1`, the MIC in experiment [1] was more than 800 µg/mL; in the experiment with Aspergillus oryzae it was 400 µg/mL (≈ 392 µM); in the experiment with Saccharomyces cerevisiae, 400 µg/mL (≈ 392 µM).
Consider `CCCCCCCCCCCCNC(=O)[C@@H]1CC(=O)N[C@@H](CO)C(=O)N[C@@H](Cc2ccc(O)cc2)C(=O)N[C@@H](CC(N)=O)C(=O)NCC(=O)N[C@@H](CC(N)=O)C(=O)N[C@@H](CO)C(=O)N[C@@H](CC(N)=O)C(=O)N1`, for which the MIC was more than 800 µg/mL in experiment [1], 200 µg/mL (≈ 196 µM) against Aspergillus oryzae and 800 µg/mL (≈ 785 µM) against Saccharomyces cerevisiae.
For `NC(=O)C[C@@H]1NC(=O)CNC(=O)[C@H](CC(N)=O)NC(=O)[C@H](Cc2ccc(O)cc2)NC(=O)[C@H](CO)NC(=O)CCNC(=O)[C@H](CC(N)=O)NC(=O)[C@H](CO)NC1=O`, in that order: 800 µg/mL (≈ 990 µM), more than 800 µg/mL and more than 800 µg/mL.
